# Experimental data of several laboratories.
# Protocols differ between the studies behind these lines.
# RPS6KA5 C-terminal kinase domain: Ribosomal protein S6 kinase alpha-5, C-terminal kinase domain (RPS6KA5, Homo sapiens, UniProt O75582)
# RPS6KA5: Ribosomal protein S6 kinase alpha-5 (RPS6KA5, Homo sapiens, UniProt O75582)
# RPS6KA5 N-terminal kinase domain: Ribosomal protein S6 kinase alpha-5, N-terminal kinase domain (RPS6KA5, Homo sapiens, UniProt O75582)
Structure (SMILES),target,observed,action,method,concentration,quantity,value
CCS(=O)(=O)c1cc2cc(C[C@](O)(CC(C)(C)c3ccc(F)cc3C(N)=O)C(F)(F)F)[nH]c2cn1,RPS6KA5 C-terminal kinase domain,cell-free assay,,competition with immobilised ligand,1 µM,remaining binding,100%
CNC(=O)c1cc(Oc2ccc(NC(=O)Nc3ccc(Cl)c(C(F)(F)F)c3)cc2)ccn1,RPS6KA5,enzyme activity,inhibitor,,10 µM,inhibition,8%
COc1cc(Cl)c(C(=O)N[C@@H](CN[C@H]2CC[C@@H](N)CC2)Cc2ccc(C#N)cc2)cc1-c1ccc(CN[C@H](C)c2ccc(C)cc2)o1,RPS6KA5,enzyme activity,inhibitor,,1 µM,remaining activity,85%
CNCc1ccc(-c2cc(-c3nc(-c4ccc(S(=O)(=O)C(C)C)cc4)cnc3N)on2)cc1,RPS6KA5,enzyme activity,inhibitor,,2 µM,inhibition,0%
CC1CCCN1c1nccc(-c2cnn3ncccc23)n1 (stereo not drawn),RPS6KA5 C-terminal kinase domain,binding,,competition with immobilised ligand,1 µM,remaining binding,100%
NS(=O)(=O)c1cc(NC(=O)Cc2ccccc2)ccc1Oc1cccc(Cl)c1,RPS6KA5 N-terminal kinase domain,cell-free assay,,competition with immobilised ligand,1 µM,remaining binding,71%
CNc1cccc2cc(C(=O)Nc3ccc(C(=O)O)cc3)c(=O)[nH]c12,RPS6KA5,enzyme activity,inhibitor,,10 µM,inhibition,-7.3%
C[C@@H]1CCN(c2nccc(-c3cnn4ncccc34)n2)C1,RPS6KA5 C-terminal kinase domain,binding,,competition with immobilised ligand,1 µM,remaining binding,100%
O=C(NS(=O)(=O)c1ccc(NCC2CCOCC2)c([N+](=O)[O-])c1)c1ccc(N2CCN(Cc3ccc(C(F)(F)F)cc3-c3ccc(Cl)cc3)CC2)cc1Oc1cnc2[nH]ccc2c1,RPS6KA5 N-terminal kinase domain,cell-free assay,,competition with immobilised ligand,1 µM,remaining binding,97%
CCN(CC)c1ccc(C2=NNC(=O)CC2C)cc1[N+](=O)[O-] (stereo not drawn),RPS6KA5,enzyme activity,inhibitor,,10 µM,remaining activity,83%
CCc1ccccc1C(=O)Nc1n[nH]c2c(C)c(F)c(C3C(C#N)=C(C)N(C)C(C)=C3C#N)cc12,RPS6KA5 C-terminal kinase domain,cell-free assay,,competition with immobilised ligand,1 µM,remaining binding,90%
O=C1Nc2ccc(Cl)cc2C1=Cc1cc(Cl)c(O)c(Cl)c1,RPS6KA5,cell-free assay,,,0.5 µM,remaining signal,86.1%
C=CC(=O)Nc1cc(Nc2nccc(Nc3cc(Cl)c(F)cc3C(C)(C)O)n2)c(OC)cc1N1CC[C@@H](N(C)C)C1,RPS6KA5,enzyme activity,inhibitor,,1 µM,inhibition,26%
CN(C)c1ncc(F)c(-c2cnn3ncccc23)n1,RPS6KA5 C-terminal kinase domain,binding,,competition with immobilised ligand,1 µM,remaining binding,89%
Nc1nc(Nc2ccc(S(N)(=O)=O)cc2)nn1C(=O)c1c(F)cccc1F,RPS6KA5,cell-free assay,,,0.5 µM,remaining signal,97.2%
CCCS(=O)(=O)Nc1ccc(F)c(C(=O)c2c[nH]c3ncc(-c4ccc(Cl)cc4)cc23)c1F,RPS6KA5,enzyme activity,inhibitor,,1 µM,inhibition,< 10%
CC(C)(C)C(=O)c1sc(NC2CCCCC2)nc1N,RPS6KA5,enzyme activity,inhibitor,,10 µM,remaining activity,102%
CN(c1nccc(-c2cnn3ncccc23)n1)C1CC1,RPS6KA5 N-terminal kinase domain,binding,,competition with immobilised ligand,1 µM,remaining binding,100%
Oc1cccc(-c2nc(N3CCOCC3)c3oc4ncccc4c3n2)c1,RPS6KA5,cell-free assay,,,0.5 µM,remaining signal,86.5%
CCCOc1ccc(OC)c(F)c1C(=O)c1ccc(C(=O)N[C@@H]2CNC[C@H]2NC(=O)c2ccc3[nH]ncc3c2)cc1,RPS6KA5,enzyme activity,inhibitor,,10 µM,remaining activity,2%
CCC(=N\O)/C(C)=C/c1ccc(F)cc1,RPS6KA5 N-terminal kinase domain,cell-free assay,,competition with immobilised ligand,1 µM,remaining binding,100%
N[C@@H]1CCN(c2nccc(-c3cnn4ncccc34)n2)C1,RPS6KA5 N-terminal kinase domain,binding,,competition with immobilised ligand,1 µM,remaining binding,94%
COc1cc(Nc2cnc(C#N)c(O[C@H](C)CN(C)C)n2)ncc1-c1cnn(C)c1,RPS6KA5,enzyme activity,inhibitor,radiometric,10 µM,remaining activity,41%
O=C(NC[C@@H]1[C@H]2CN(C(=O)OCc3cc(C(F)(F)F)cc(C(F)(F)F)c3)C[C@@H]12)c1ccc2[nH]nnc2c1,RPS6KA5 N-terminal kinase domain,cell-free assay,,competition with immobilised ligand,1 µM,remaining binding,100%
FC(F)c1nc2ccccc2n1-c1nc(N2CCOCC2)nc(N2CCOCC2)n1,RPS6KA5,enzyme activity,inhibitor,,10 µM,remaining activity,89%
Cc1ccc(C(=O)Nc2ccc(CN3CCN(C)CC3)c(C(F)(F)F)c2)cc1C#Cc1cnc2cccnn12,RPS6KA5,enzyme activity,inhibitor,,23.5 nM,activity vs control,96%
Cc1nc(C2CCN(C(=O)c3ccc(OC(F)(F)F)cc3N)CC2)c2ncc(N3CCN(C)CC3)cc2n1,RPS6KA5 N-terminal kinase domain,cell-free assay,,competition with immobilised ligand,1 µM,remaining binding,100%
O=C1NC(=O)c2cc(Nc3ccc(F)cc3)c(Nc3ccc(F)cc3)cc21,RPS6KA5,cell-free assay,,,0.5 µM,remaining signal,93.6%
O=c1nc(-c2ccccn2)sc2ccccc12,RPS6KA5 N-terminal kinase domain,binding,,competition with immobilised ligand,1 µM,remaining binding,94%
O=C(Nc1cnn(-c2csc(C(=O)NC3COC3)c2)c1)Nc1c(F)cccc1Cl,RPS6KA5,enzyme activity,inhibitor,,5 µM,remaining activity,104%
COc1cc2ncnc(Nc3ccc(Oc4ccccc4)cc3C)c2cc1OC,RPS6KA5,enzyme activity,inhibitor,,1 µM,inhibition,2%
Nc1ncnc2occ(-c3ccc(NC(=O)Nc4cc(C(F)(F)F)ccc4F)cc3)c12,RPS6KA5 C-terminal kinase domain,cell-free assay,inhibitor,,20 µM,remaining signal,23%
COc1cc2c(N3CCN(C(=O)Nc4ccc(OC(C)C)cc4)CC3)ncnc2cc1OCCCN1CCCCC1,RPS6KA5,cell-free assay,,,0.5 µM,remaining signal,109%
CC(C)(C)c1nc(-c2cccc(NS(=O)(=O)c3c(F)cccc3F)c2F)c(-c2ccnc(N)n2)s1,RPS6KA5,enzyme activity,inhibitor,radiometric,1 µM,remaining activity,97%
Nc1nc(Nc2ccccc2)sc1C(=O)c1c(F)cccc1F,RPS6KA5,enzyme activity,inhibitor,,10 µM,remaining activity,87%
Cc1ccc(Nc2nccc(N(C)c3ccc4c(C)n(C)nc4c3)n2)cc1S(N)(=O)=O,RPS6KA5,enzyme activity,inhibitor,,10 µM,inhibition,36%
